# Sampled rows, rich in hits. Any-hit rate of the full collection: about 2.6%.
# SIAE primary: human SIAE inhibitors, primary screen, biochemical, fluorescence polarization, FP-Rh probe, 1536-well HTS | inhibition, % at 9.66 µM | SIAE FP-Rh probe binding | 0.69% of 370,000 active;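 active = inhibition above a cutoff: mean of compounds within the control limits plus 3 SD of those, cut at about 17% in these data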
# TCR CD3 inh: inhibitors of human TCR-CD3 interaction, primary screen, biochemical, fluorescence, TAMRA-labeled TCR probe. AID 651800, 2012. inhibition, % at 9.4 µM. 0.37% of 360,000 active; in the data active = inhibition above about 19%;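 note: recombinant mutant TCR 2C K166C tagged with TAMRA read by polarization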
# ABHD4 inh: ABHD4 inhibitors, primary screen, biochemical, fluorescence polarization, mouse; inhibition, % at 8.92 µM; 0.54% of 370,000 active; AID 720543, 2013; purified mABHD4, FP-Rh probe fluorescence polarization; (Lyso)-N-acylphosphatidylethanolamine lipase (Mus musculus), Q8VD66;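 active = inhibition exceeding the mean over every tested compound plus 3 SD, cut at about 30% in these data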
# Target sequence (Q8VD66 whole entry, looked up): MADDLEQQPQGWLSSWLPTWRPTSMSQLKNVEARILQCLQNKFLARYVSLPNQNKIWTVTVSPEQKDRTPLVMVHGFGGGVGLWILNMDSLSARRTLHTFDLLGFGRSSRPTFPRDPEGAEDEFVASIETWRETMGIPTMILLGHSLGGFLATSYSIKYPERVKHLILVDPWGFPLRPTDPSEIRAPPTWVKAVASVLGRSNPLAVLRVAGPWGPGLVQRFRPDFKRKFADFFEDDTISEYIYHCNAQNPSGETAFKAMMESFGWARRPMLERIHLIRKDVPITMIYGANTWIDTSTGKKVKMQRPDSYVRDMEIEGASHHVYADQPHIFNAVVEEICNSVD
#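 Test system: mouse ABHD4 enzyme, wild type. Reagent: FP-Rh fluorescent activity-based probe, added after compound pre-incubation. Timing: pre-incubation 45 min, probe exposure 60 min, at 25 °C. Technique: FP readout, ex 525 nm / em 598 nm. Benchmarks: high control S159A mutant with DMSO, low control median of compound wells.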
# HTRA1 inh: HTRA1 serine protease inhibitors, primary screen, biochemical, fluorescence polarization, HTS. AID 504803, 2011. 0.5% of 340,000 active. recombinant HTRA1, FP-rhodamine activity-based probe. inhibition, % at 5.96 µM. Q92743; in the data active = inhibition above about 36%
# PRMT1 inh: PRMT1 methyltransferase inhibitors, primary screen, biochemical, fluorescence polarization; Protein arginine N-methyltransferase 1 (Homo sapiens), Q99873; recombinant PRMT1, activity-based probe fluorescence polarization; inhibition, % at 2.79 µM; 1.3% of 370,000 active;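 active = inhibition above about 21% made by adding two undisclosed values, limit read from the data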
# Hits are given with their value; – = inactive; · = no result given.
SMILES,SIAE primary,TCR CD3 inh,ABHD4 inh,HTRA1 inh,PRMT1 inh
COC(=O)C1CN(C(=O)OC(C)(C)C)C2=C1C(=O)CC(C)(C(=O)OC(C)(C)C)C2 (stereo not given),–,·,–,·,–
COC(=O)C1(CO)NC(c2ccc(C)cc2)C2C(=O)N(c3ccccc3)C(=O)C21 (stereo not given),–,–,–,–,–
O=C(C=C1SCCS1)/C=C/c1ccco1,–,–,–,–,22
CCOC(=O)[C@]12CCCC=C1N(Cc1ccc(OC)cc1)C(=O)[C@@H]2CC(=O)NCCC(C)C,–,·,–,·,–
C=C1C(=O)c2sccc2C(c2ccc(OC)c(OC)c2)C1COC(C)=O (stereo not given),–,–,–,–,24
C[N+]1=C2N[C@@H](c3ccccc3)CC(=O)N2/C(=C\c2ccccc2)[C@@H]1Cc1ccccc1,–,·,–,·,–
O=C(COC(=O)c1ccc(Sc2ncn[nH]2)c([N+](=O)[O-])c1)Nc1ccc(Cl)c(Cl)c1,–,·,–,·,–
O=C1Nc2cc(Cl)ccc2Nc2cscc21,–,–,–,–,23.1
COc1ccc(OC)c(-c2csc(NC(=O)Cc3ccc(F)cc3)n2)c1,–,–,–,–,–
O=C(CCCN1C(=O)/C(=C\c2cccs2)SC1=S)Nc1cccc(C(=O)O)c1,–,–,–,–,–
Cc1ccc(Cn2ccsc2=NC(=O)CCl)cc1,–,–,–,–,–
O=C(O)/C(=C\c1ccco1)NC(=O)c1ccc(Br)o1,–,–,–,–,–
CC(=O)NC(c1ccc(C)cc1)c1cc([N+](=O)[O-])c2cccnc2c1O (stereo not given),–,–,–,–,–
C=CCN(C)C(C#Cc1ccccc1)Cc1ccccc1 (stereo not given),–,·,–,·,–
CN(C)Cc1c(O)ccc2c(=O)c(-c3ccc(Cl)cc3)coc12,–,–,–,–,–
O=C(O)CCN1C(=O)C(=C2CCCCCC2)SC1=S,–,–,–,–,–
Cc1ccc(Nc2cc(C)nn2-c2nc(C)cc(=O)[nH]2)cc1,·,·,·,50,·
COC(=O)[C@]12C[C@H](CC(=O)N3CCSCC3)C(=O)N(CCc3ccc(OC)c(OC)c3)C1=C[C@H](C(C)C)O[C@@H]2C1CC1,–,·,–,·,–
COc1ccc(-n2sc3ccc(F)cc3c2=O)cc1,–,–,–,–,87
O=C(CNc1ccc2c(c1)OCO2)N/N=C\c1ccccc1Cl,–,–,–,–,21.5
O=C(COC(=O)c1ccc(O)cc1)Nc1cccc(S(=O)(=O)NC2=NCCC2)c1,–,–,–,–,–
CCOc1ccc(-n2ccnc(SCC(=O)NCc3cccc(OC)c3)c2=O)cc1,–,–,–,–,–
COc1ccc(NC(=O)c2cc([N+](=O)[O-])ccc2NC(=O)CNCc2ccccn2)c(OC)c1,–,–,–,–,24.7
O=C1Nc2ccccc2C1=Nc1ccc(S(=O)(=O)Nc2nccs2)cc1,–,–,41.8,–,–
CSC1=NSC2=NC(=O)/C(=C/c3coc4ccc(O)cc4c3=O)C(=N)N12,–,–,–,–,25
SMILES,SIAE primary,TCR CD3 inh,ABHD4 inh,HTRA1 inh,PRMT1 inh
CCOC(=O)Cc1csc(NS(=O)(=O)c2ccc(Br)cc2)n1,–,–,–,–,–
O=C(NC1CCCCC1)Oc1cc2oc(=O)sc2cc1Br,–,–,33,–,82
CC(C)(C)c1ccc(-c2nnc(SCC(=O)Nc3ccc(S(=O)(=O)Nc4nccs4)cc3)n2Cc2ccco2)cc1,–,·,–,·,22.0
COc1ccccc1N1C(=O)C=C(Sc2nc(C)cc(C)n2)C1=O,–,–,–,·,24
Cc1ccccc1CN1CCCCC(NC(=O)c2ccc(N(C)C)cc2)C1=O (stereo not given),–,·,–,·,–
O=C1CNC(=O)/C(=C/c2ccco2)N1,–,–,–,–,23
O=C1OC(c2cccs2)Sc2ccccc21 (stereo not given),–,–,–,·,25
N#C/C(C(=O)Nc1ccc(Cl)cc1)=C(/S)Nc1ccccc1,–,–,–,–,91
CC(=O)C1=C(c2ccccc2)N(C(C)=O)n2c(C)nnc2S1,–,–,–,–,73
CC(C)(C=O)C1=CC(=O)c2ccccc2C1=O,–,–,37,–,52
Cc1cc(C)cc(NC(=O)OC2CCC23CCCCC3)c1 (stereo not given),–,·,–,·,–
FC(F)(F)c1ccc2nc(CNc3nc(N4CCOCC4)nc4c3ncn4-c3ccsc3)[nH]c2c1,–,·,–,·,–
O=C(CCc1ccccc1)N[C@H]1[C@H](O)CCC[C@]12C(=O)N(Cc1ccccc1)c1ccccc12,–,·,–,·,–
O=C1NN(c2ccccc2)C(=O)/C1=C\c1ccccc1OCC(=O)N1CCOCC1,–,–,–,–,21
COc1cc(C(NC(=O)C(F)(F)F)C2CCCC=C2c2ccccc2)cc(OC)c1OC (stereo not given),–,·,–,·,–
CCOC(=O)C1=C(C)N=c2s/c(=C3/C(=O)Nc4ccccc43)c(=O)n2C1c1ccc(C)cc1 (stereo not given),–,–,–,–,23
Cc1nn(-c2ccccc2)c2sc(C(=O)NC3CCCCCCC3)cc12,–,·,–,·,–
Cc1cccc(-n2nc3c(c2NC(=O)c2ccco2)CSC3)c1C,–,–,–,–,30
Cc1cccc(NC(=O)CSc2nnc(Cn3cnc4ccccc43)o2)c1,–,–,–,–,–
O=C(CSc1n[nH]c(Cc2ccccc2)n1)Nc1ccccc1Br,–,–,–,–,24.3
O=C(CCN1CCCCC1)c1ccc2c(c1)OCCO2,–,–,–,–,24
O=C(OCC(=O)N1CCN(c2ccccc2)CC1)c1ccc2ncsc2c1,–,–,–,–,23
Cc1ccc(N=C2C(=O)Nc3ccccc32)cc1C,–,–,–,–,–
CCN(CC)CCn1c(SCC(=O)Nc2ccc3c(c2)CCC3)nc2ccccc2c1=O,–,–,–,–,21.2
CC(C)[C@@H](NC(=O)OC(C)(C)C)c1cc(C(=O)c2c(-c3ccccc3)[nH]c3ccccc23)c(N)s1,–,–,–,·,23
SMILES,SIAE primary,TCR CD3 inh,ABHD4 inh,HTRA1 inh,PRMT1 inh
COc1cc(NC(=O)COC(=O)[C@@H]2CCCN2S(=O)(=O)c2ccc(Cl)cc2)cc(OC)c1OC,18,–,–,–,–
CCn1c(Cc2cccs2)nnc1SCC(=O)Nc1ccc(OCc2ccccc2)cc1,–,·,–,·,–
O=[N+]([O-])c1cc(S(=O)(=O)N2CCCC2)ccc1NN=C1CCCCC1,–,–,–,–,–
COc1ccc(NC(=O)/C(Cl)=C(/Cl)S(=O)(=O)Cc2ccccc2)cn1,–,–,–,–,24
COc1c(OC2OC(C(=O)O)C(O)C(O)C2O)cc(O)c2c(=O)cc(-c3ccccc3)oc12 (stereo not given),–,–,–,–,–
CCOC(=O)c1c(S(=O)(=O)N2CCCC2)c(C)n(C)c1C,–,–,–,–,22
CC(C)c1ccc(N2C(=O)CC(Sc3nc4ccccc4o3)C2=O)cc1 (stereo not given),–,–,–,–,23
